Experimental findings from ChEMBL document CHEMBL2157928, “Diarylheptanoid glycosides from Tacca plantaginea and their effects on NF-κB activation and PPAR transcriptional activity” (Bioorg Med Chem Lett, 2012) are described below.

Type in all cases: cell-based
Series [1] deals with HepG2. The experiment in a line: Cytotoxicity against human HepG2 cells assessed as cell viability at 10 uM after 24 hrs by MTS assay. Particulars: hepg2, 24 h. On the technique in general: Formazan colour is commonly taken as a measure of viable cells.
Series [2] addresses T1, Peroxisome proliferator-activated receptor alpha (Homo sapiens) (UniProt Q07869).
T1 sequence (whole entry): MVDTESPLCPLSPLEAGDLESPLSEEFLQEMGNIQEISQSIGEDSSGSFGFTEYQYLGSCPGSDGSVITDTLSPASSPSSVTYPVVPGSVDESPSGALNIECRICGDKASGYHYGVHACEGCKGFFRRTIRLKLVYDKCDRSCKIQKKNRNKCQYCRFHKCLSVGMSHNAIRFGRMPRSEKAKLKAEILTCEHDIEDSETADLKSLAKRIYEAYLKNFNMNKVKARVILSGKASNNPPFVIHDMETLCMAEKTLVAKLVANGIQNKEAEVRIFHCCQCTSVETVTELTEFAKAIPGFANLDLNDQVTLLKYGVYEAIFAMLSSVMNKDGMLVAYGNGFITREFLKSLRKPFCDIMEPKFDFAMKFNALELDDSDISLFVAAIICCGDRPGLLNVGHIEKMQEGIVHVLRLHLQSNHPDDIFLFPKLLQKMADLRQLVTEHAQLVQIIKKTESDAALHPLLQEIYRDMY
As to the kind of experiment: Transactivation of GAL4-fused PPARalpha ligand binding domain transfected in human HepG2 cells at 10 uM after 20 hrs by luciferase reporter gene assay relative to control. The method in brief:
(§1)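 PPARα transactivation was measured by luciferase reporter in HepG2 cells. Activity was compared with a vehicle group, and ciprofibrate (1 µM) was the positive control.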

Series [3] has as its target T2, Peroxisome proliferator-activated receptor (Homo sapiens, UniProt P37231+Q07869+Q03181).
T2 sequence (P37231 whole entry): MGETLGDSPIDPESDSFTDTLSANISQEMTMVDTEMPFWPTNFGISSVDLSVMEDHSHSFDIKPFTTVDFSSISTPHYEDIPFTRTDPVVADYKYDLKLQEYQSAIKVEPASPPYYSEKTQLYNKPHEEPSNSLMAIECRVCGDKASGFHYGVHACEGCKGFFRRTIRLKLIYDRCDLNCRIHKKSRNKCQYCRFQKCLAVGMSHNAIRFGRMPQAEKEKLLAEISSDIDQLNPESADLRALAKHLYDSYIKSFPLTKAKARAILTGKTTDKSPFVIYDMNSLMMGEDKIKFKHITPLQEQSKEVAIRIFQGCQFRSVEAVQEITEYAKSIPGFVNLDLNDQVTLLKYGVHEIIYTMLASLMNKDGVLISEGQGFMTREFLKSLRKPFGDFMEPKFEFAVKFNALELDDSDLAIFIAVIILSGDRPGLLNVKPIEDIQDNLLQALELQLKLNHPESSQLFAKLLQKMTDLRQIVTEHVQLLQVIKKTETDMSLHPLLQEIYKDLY
T2 sequence (Q07869 whole entry): T1 sequence (whole entry)
T2 sequence (Q03181 whole entry): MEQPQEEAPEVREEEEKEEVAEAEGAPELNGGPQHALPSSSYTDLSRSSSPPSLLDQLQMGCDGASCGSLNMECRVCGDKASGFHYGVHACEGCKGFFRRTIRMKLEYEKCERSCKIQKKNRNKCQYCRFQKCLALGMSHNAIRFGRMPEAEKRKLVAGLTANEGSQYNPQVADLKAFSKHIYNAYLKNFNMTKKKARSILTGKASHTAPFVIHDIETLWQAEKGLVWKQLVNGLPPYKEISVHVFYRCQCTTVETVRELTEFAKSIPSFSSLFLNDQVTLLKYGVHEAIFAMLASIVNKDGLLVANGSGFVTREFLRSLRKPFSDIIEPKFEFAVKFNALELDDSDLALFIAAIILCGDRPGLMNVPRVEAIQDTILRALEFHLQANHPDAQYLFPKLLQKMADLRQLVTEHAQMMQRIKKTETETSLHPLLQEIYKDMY
The experiment in a line: (§2) Transactivation of PPAR transfected in human HepG2 cells after 20 hrs by luciferase reporter gene assay. (In general: In a reporter assay the amount or activity of a reporter protein is the signal.)

In series [4] the target is Peroxisome proliferator-activated receptor (Homo sapiens) (UniProt P37231+Q07869+Q03181). The description is as §2.
The target of series [5] is T3, Peroxisome proliferator-activated receptor delta (Homo sapiens, UniProt Q03181).
T3 sequence (Q03181 whole entry): T2 sequence (Q03181 whole entry)
As to the kind of experiment: (§3) Transactivation of GAL4-fused PPARbeta (delta) ligand binding domain transfected in human HepG2 cells after 20 hrs by luciferase reporter gene assay. In outline: (§4)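 For PPARβ(δ), luciferase transactivation was measured in HepG2 cells against a vehicle group, with L-165041 (1 µM) as positive control. EC50 came from the dose–response, given as mean ± SD (n = 3), with a cutoff of EC50 > 50 µM for inactivity.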

Series [6] has as its target T4, Peroxisome proliferator-activated receptor delta (Homo sapiens) (UniProt Q03181).
T4 sequence (whole entry): T2 sequence (Q03181 whole entry)
The description is as §3. In outline: as §4

In series [7] the target is T5, Peroxisome proliferator-activated receptor gamma (Homo sapiens) (UniProt P37231).
T5 sequence (whole entry): T2 sequence (P37231 whole entry)
As to the kind of experiment: Transactivation of GAL4-fused PPARgamma ligand binding domain transfected in human HepG2 cells assessed as upregulation of gene expression at 10 uM by luciferase reporter gene assay relative to control. In outline:
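In HepG2 cells, PPARγ luciferase transactivation was expressed as fold over the vehicle group. Troglitazone (1 µM) was the positive control, and significance was set against vehicle at p < 0.01.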

The target of series [8] is T6, Peroxisome proliferator-activated receptor gamma (Homo sapiens, UniProt P37231).
T6 sequence (P37231 whole entry): T2 sequence (P37231 whole entry)
As to the kind of experiment: Transactivation of GAL4-fused PPARgamma ligand binding domain transfected in human HepG2 cells after 20 hrs by luciferase reporter gene assay.

Series [9] concerns the target T7, Peroxisome proliferator-activated receptor alpha (Homo sapiens, UniProt Q07869).
T7 sequence (Q07869 whole entry): T1 sequence (whole entry)
As to the kind of experiment: Transactivation of GAL4-fused PPARalpha ligand binding domain transfected in human HepG2 cells after 20 hrs by luciferase reporter gene assay. The method in brief: as §1

The nature of series [10]: (§5) Inhibition of NF-kappaB expressed in human HepG2 cells assessed as inhibition of TNFalpha-induced luciferase activity preincubated for 1 hr followed by TNFalpha challenge measured after 1 hr by reporter gene assay. The method in brief: (§6)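 HepG2 cells transfected with an NF-κB-luciferase reporter were pretreated with compound at 0.1, 1 and 10 µM, then stimulated with TNF-α at 10 ng/mL. Sulfasalazine at 10 µM served as positive control. Luciferase activity was read. Data are mean ± SD (n = 3), with Dunnett's multiple comparison test, and IC50 was derived from the dose–response.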

For series [11], the system named is HepG2. Described as §5. In outline:
as §6

The structures appear in SMILES notation. A value given as a limit tells only on which side of the number the result lay.

By EC50 is commonly meant the concentration needed to bring the measured effect to its halfway point. Read a low EC50 as greater potency. Broadly, the IC50 is the point on the concentration scale where inhibition reaches its midpoint. Turning to `OC[C@H]1O[C@@H](Oc2ccc(CCCC[C@H](O)CCc3ccc(O[C@@H]4O[C@H](CO)[C@@H](O)[C@H](O)[C@H]4O)c(O)c3)cc2O)[C@H](O)[C@@H](O)[C@@H]1O` [PLANTAGINEOSIDE B], the Activity entry in [1] is “Non-toxic”; in series [4] it was “Dose-dependent effect”; in series [6], “Dose-dependent effect”. Besides, the fold change (FC) in [2] was determined as 1.3; in series [7] it was 1.5. In addition, the EC50 in series [3] was 10.4 µM; in series [5], 13.1 µM; in series [8], 33.1 µM; in series [9], more than 50 µM. Further, the IC50 in series [10] is more than 10 µM.

`CCCc1c(OCCCOc2ccc(OCC(=O)O)cc2)ccc(C(C)=O)c1O`: in series [5], the EC50 turned out to be 0.65 µM.

As for `OC[C@H]1O[C@@H](O[C@H](CCc2ccc(O)c(O)c2)C[C@H](O)CCc2ccc(O)cc2)[C@H](O)[C@@H](O)[C@@H]1O`, the Activity entry in [1] is “Non-toxic”; in [4] it was “Dose-dependent effect”; in series [6], “Dose-dependent effect”. The fold change (FC) in series [2] stood at 1.4. Also, the 50% effective concentration (EC50) was 0.3 µM in series [3], 15.6 µM in series [5], more than 50 µM in series [8] and 42.9 µM in [9]. The IC50 in series [10] was determined as 0.9 µM. Moreover, the inhibition entry in series [11] was “Dose-dependent effect”.

Regarding `OC[C@H]1O[C@@H](O[C@@H]2C[C@H](CCc3ccc(O)c(O)c3)O[C@H](c3ccc(O)c(O)c3)C2)[C@H](O)[C@@H](O)[C@@H]1O` [PLANTAGINEOSIDE C], the Activity entry in series [1] was “Non-toxic”; in series [4], “Dose-dependent effect”; in [6], “Dose-dependent effect”. Also, the EC50 in series [3] was 5.2 µM; in [5] it was 30.1 µM; in [8], more than 50 µM; in [9], more than 50 µM. Also, in series [10], the IC50 stood at 8 µM. The inhibition result in [11] was “Dose-dependent effect”.

For the molecule `O=C(CCCCc1ccc(O[C@@H]2O[C@H](CO)[C@@H](O)[C@H](O)[C@H]2O)c(O)c1)CCc1ccc(O[C@@H]2O[C@H](CO)[C@@H](O)[C@H](O)[C@H]2O)c(O)c1` [PLANTAGINEOSIDE A], the Activity entry in [1] is “Non-toxic”; in [4], “Dose-dependent effect”; in series [6] it was “Dose-dependent effect”. This molecule showed a fold change (FC) in series [2] of 1.4. In addition, the EC50 is 7 µM in series [3], 11 µM in [5], more than 50 µM in series [8] and 47.1 µM in [9]. For the same molecule, in [10], the IC50 was more than 10 µM.

On to `OC[C@H]1O[C@@H](O[C@H](CCc2ccc(O)cc2)C[C@H](O)CCc2ccc(O)cc2)[C@H](O)[C@@H](O)[C@@H]1O`, for which the figures for the Activity entry in series [1], in series [4] and in series [6] were “Non-toxic”, “Dose-dependent effect” and “Dose-dependent effect”, respectively. Besides, the EC50 in series [3] is 1.2 µM; in series [5], 29.3 µM; in [8] it was more than 50 µM; in series [9], more than 50 µM. Also, the IC50 in series [10] was found to be 6.2 µM. Besides, the inhibition entry in series [11] is “Dose-dependent effect”.

Turning to `OC[C@H]1O[C@@H](O[C@H](CCc2ccc(O)c(O)c2)C[C@H](O)CCc2ccc(O)c(O)c2)[C@H](O)[C@@H](O)[C@@H]1O`, the Activity entry in series [1] is “Non-toxic”; in series [4], “Dose-dependent effect”; in [6] it was “Dose-dependent effect”. The molecule also came in with a fold change (FC) in series [2] of 1.3. The EC50 in series [3] is 9.9 µM; in series [5], 23.1 µM; in series [8], more than 50 µM; in series [9] it was more than 50 µM. Moreover, the IC50 in series [10] was determined as 9.4 µM. Besides, in series [11], the inhibition entry is “Dose-dependent effect”.

As for `O=C(O)c1cc(/N=N/c2ccc(S(=O)(=O)Nc3ccccn3)cc2)ccc1O` [SULFASALAZINE], the IC50 in series [10] is 0.9 µM.
